The list is not random: actives were taken first. Their share in the collection is about 2.1%.
GSK3 alpha inh – blockers of GSK3A enzyme activity – biochemical, luminescence, cell-free homogeneous, HTS, primary screen. 0.1% of 320,000 active. inhibition, % at 10 µM. GSK-3 alpha kinase, ADP-Glo luminescence, 60 min. Glycogen synthase kinase-3 alpha (Homo sapiens), P49840;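 active means more than half of replicates show inhibition above 20%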;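 further: GST-tagged GSK-3 alpha with peptide substrate and 25 µM ATP; 0% = DMSO neutral wells and 100% = GW8510 positive control wells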
MEKK2mut PB1 HTS – MEK5 binding signal on mutant MEKK2 PB1, primary screen, biochemical, multiplex bead flow cytometry, Alexa488-MEK5; AID 1530, 2009; 0.35% of 290,000 active; percent response, % at 10 µM; Alexa488-MEK5 binding to MEKK2 mutant; in the data active means percent response above about 24%, passing the limit was not always enough
MEKK2 WT-MEK5 – modulators of MEK5 binding to wildtype MEKK2, primary screen, biochemical, multiplex bead flow cytometry, Alexa488-MEK5 | 1.1% of 290,000 active | Mitogen-activated protein kinase kinase kinase 2 (Homo sapiens), Q9Y2U5 | binding response (% of control), % at 10 µM | Alexa488-MEK5 binding to MEKK2 WT; actives lie on both sides; in the data active means binding response below about 67% or above about 130%
GSK3B inh – human GSK3beta kinase inhibitors, primary screen, biochemical, cell-free homogeneous, HTS | Glycogen synthase kinase-3 beta (Homo sapiens), P49841 | GST-GSK3beta kinase, ADP-Glo luminescence, 60 min; stronger effect = lower value | activity score (negative = inhibition), % at 10 µM | 0.038% of 300,000 active | AID 2097, 2009;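 active means more than half of replicate wells score below -50%, meaning over 50% inhibition versus plate controls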;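 further: 0% = median DMSO wells and -100% = median GW8510 positive control wells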
Target sequence (P49841 whole entry, looked up): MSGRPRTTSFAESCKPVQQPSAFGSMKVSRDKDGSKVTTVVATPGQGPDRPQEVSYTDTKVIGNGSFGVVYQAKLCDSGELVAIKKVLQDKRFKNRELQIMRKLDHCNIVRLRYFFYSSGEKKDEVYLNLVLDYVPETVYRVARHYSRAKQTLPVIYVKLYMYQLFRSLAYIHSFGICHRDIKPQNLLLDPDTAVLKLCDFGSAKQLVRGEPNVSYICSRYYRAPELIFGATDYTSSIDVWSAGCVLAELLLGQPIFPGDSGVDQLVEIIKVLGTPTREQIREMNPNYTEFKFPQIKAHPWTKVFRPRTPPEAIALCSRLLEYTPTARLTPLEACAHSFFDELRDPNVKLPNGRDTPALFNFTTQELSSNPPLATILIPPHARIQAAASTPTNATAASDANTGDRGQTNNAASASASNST
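Assay system: GST-tagged human GSK3beta kinase, cell-free; Input: 1.6 ng GSK3beta; Medium: Tris/MgCl2 kinase buffer; Timing: 60 min enzyme reaction, room temperature; Signal: ADP-Glo luminescence quantifying ADP generated by kinase; Evaluation: score relative to plate controls; Benchmarks: DMSO neutral wells and GW8510 at 20 µM as positive.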
MEKK3 PB1 HTS – modulators of MEKK3-MEK5 PB1 binding, primary screen, biochemical, wildtype MEKK3, multiplex bead flow cytometry, Alexa488-MEK5; Mitogen-activated protein kinase kinase kinase 3 (Homo sapiens), Q99759; 1.4% of 290,000 active; binding response (% of control), % at 10 µM; AID 1529, 2009; bead-based flow cytometry, Alexa488-MEK5 binding to MEKK3; actives lie on both sides; 0 = blocked by unlabeled MEK5, 100 = vehicle;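 active means binding response more than 3 SD above or below the average of its plate-row segment, actives on both sides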;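 further: Alexa488 bead fluorescence after subtracting the streptavidin-only scavenger bead signal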
STK33 kinase inh – inhibitors of purified STK33 kinase, primary screen, biochemical, ADP-Glo luminescence, homogeneous, cell-free. MBP phosphorylation. inhibition, % at 10 µM. 0.073% of 320,000 active;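 active means inhibition at or above 25%, using the most active replicate where run in duplicate; inactive means inhibition below 25%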
MEKK2wt confirm – modulators of MEK5 binding to wildtype MEKK2, confirmation, biochemical, single concentration, multiplex bead flow cytometry | shares compounds with MEKK3 PB1 HTS | Alexa488-MEK5 binding to MEKK2 WT; actives lie on both sides | binding response (% of control), % at 10 µM | 2.4% of 5,900 active | AID 1892, 2009; in the data active means binding response below about 16% or above about 210%; inactive means in between
MEKK2mut-MEK5 – mutant MEKK2 PB1-MEK5 binding signal retest – biochemical, single concentration, multiplex bead flow cytometry, confirmation. 2% of 5,900 active. AID 1893, 2009. shares compounds with MEKK3 PB1 HTS. Alexa488-MEK5 binding to MEKK2 mutant. percent response, % at 10 µM; in the data active means percent response mostly above about 71%, no sharp cut-off; inactive means mostly below about 38%;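 further: higher means compound restores mutant binding toward wildtype level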
MEKK3-MEK5 inh – MEKK3 wild-type PB1 binding to MEK5, inhibitors, confirmation, biochemical, bead multiplex flow cytometry, single concentration, wildtype; binding response (% of control), % at 10 µM; 1.8% of 5,900 active; Alexa488-MEK5 binding to MEKK3; stronger effect = lower value; shares compounds with MEKK3 PB1 HTS;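 active means binding response below 72% of control, or above a set upper limit, though filed actives all read lower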;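 further: 100% = DMSO only wells and 0% = binding blocked by excess unlabeled MEK5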
* hit, by the source's call; [ ] = remark or other dose.

Results for Cc1cc2ccccc2n1CCNC(=O)c1ccc(S(=O)(=O)N2CCOCC2)cc1 ?
GSK3 alpha inh: -2; MEKK2mut PB1 HTS: -5; GSK3B inh: -1; MEKK3 PB1 HTS: 57*[inhibitor]; STK33 kinase inh: -1; MEKK2wt confirm: 77; MEKK2mut-MEK5: -12; MEKK3-MEK5 inh: 89

How did CCOC(=O)N1CCN(S(=O)(=O)c2ccc(C(=O)N(CCN(C)C)c3nc4ccc(CC)cc4s3)cc2)CC1 do in these assays?
GSK3 alpha inh: 1; MEKK2mut PB1 HTS: 16; MEKK2 WT-MEK5: 136*; GSK3B inh: 0; MEKK3 PB1 HTS: 106; STK33 kinase inh: -1; MEKK2wt confirm: 138; MEKK2mut-MEK5: 15; MEKK3-MEK5 inh: 102

What do the screens show for `Cc1nccn1CC(=O)c1ccc(O)c(O)c1`?
GSK3 alpha inh: -1; STK33 kinase inh: 0

Results for COCCN1C(=S)N[C@@H](c2cccc(F)c2)C(C(=O)OC)=C1C ?
GSK3 alpha inh: 1; MEKK2mut PB1 HTS: 37*; MEKK2 WT-MEK5: 147*; GSK3B inh: 2; MEKK3 PB1 HTS: 104; STK33 kinase inh: 0; MEKK2wt confirm: 144; MEKK2mut-MEK5: 47; MEKK3-MEK5 inh: 104

Results for Cc1[nH]c2c(ccc3ccccc32)c1C1C(CCN)C1(C)C (stereo not given) ?
GSK3 alpha inh: -1; MEKK2mut PB1 HTS: 37; MEKK2 WT-MEK5: 208*; GSK3B inh: 3; MEKK3 PB1 HTS: 107; STK33 kinase inh: -2; MEKK2wt confirm: 166; MEKK2mut-MEK5: 41; MEKK3-MEK5 inh: 108

How did CC(C)N(C(=O)CSc1nnc(Cc2csc(Nc3ccccc3)n2)o1)C(C)C do in these assays?
GSK3 alpha inh: -1; MEKK2mut PB1 HTS: -2; MEKK2 WT-MEK5: 90; GSK3B inh: 1; MEKK3 PB1 HTS: 75*[inhibitor]; STK33 kinase inh: 0; MEKK2wt confirm: 108; MEKK2mut-MEK5: 5; MEKK3-MEK5 inh: 105

How did CCC(Sc1nc(N)c(NC(=O)c2ccco2)c(=O)[nH]1)C(=O)O (stereo not given) do in these assays?
GSK3 alpha inh: -2; MEKK2mut PB1 HTS: 8; MEKK2 WT-MEK5: 106; GSK3B inh: 2; MEKK3 PB1 HTS: 101; STK33 kinase inh: -3

What do the screens show for `C=C(C)CN1C(=O)C2(OCCO2)c2ccccc21`?
GSK3 alpha inh: 5; MEKK2mut PB1 HTS: 1; MEKK2 WT-MEK5: 104; GSK3B inh: -5; MEKK3 PB1 HTS: 98; STK33 kinase inh: 1

What do the screens show for `O=C1c2ccccc2C(=O)N1/N=C/c1ccc(Oc2ccc([N+](=O)[O-])cn2)cc1`?
GSK3 alpha inh: -6; MEKK2mut PB1 HTS: -8; MEKK2 WT-MEK5: 91; GSK3B inh: 5; MEKK3 PB1 HTS: 86; STK33 kinase inh: 2
